# The list is not random: actives were taken first. Their share in the collection is about 1.3%.
# LEDGF integ inh: blockers of LEDGF/p75-dependent integrase strand transfer – biochemical, TR-FRET, high throughput, primary screen; inhibition, % at 3.7 µM; TR-FRET IN-LEDGF/p75 DNA integration, Eu/Cy5; HIV-1 integrase (with human LEDGF/p75); AID 743269, 2014; 370,000 tested, 0.64% active;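 active means inhibition above the screen-wide mean plus 3 SD, cut at about 13% in these data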;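 further: signal is the Cy5 over europium emission ratio at 671 and 618 nm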
# Casp6 inh: human caspase-6 inhibitors, primary screen, biochemical, VEID-R110 fluorescence, single point, set 2; P55212; purified caspase-6, Z-VEID-R110 cleavage fluorescence; inhibition, % at 12.5 µM; 350,000 tested, 0.53% active; AID 686996, 2013;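 active means mean inhibition across replicates at least about 35%, with every replicate also reaching that limit, limit read from the data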
# ASAP1 GAP inh: inhibitors of human ASAP1 ArfGAP activity, primary screen, biochemical, fluorescence polarization. ASAP1-stimulated ARF1 GTP hydrolysis, GDP FP detection. inhibition, % at 16.5 µM. 360,000 tested, 0.19% active. AID 624377, 2012; in the data active means inhibition above about 25%
# Target sequence (Q9ULH1 325-724 limits assumed): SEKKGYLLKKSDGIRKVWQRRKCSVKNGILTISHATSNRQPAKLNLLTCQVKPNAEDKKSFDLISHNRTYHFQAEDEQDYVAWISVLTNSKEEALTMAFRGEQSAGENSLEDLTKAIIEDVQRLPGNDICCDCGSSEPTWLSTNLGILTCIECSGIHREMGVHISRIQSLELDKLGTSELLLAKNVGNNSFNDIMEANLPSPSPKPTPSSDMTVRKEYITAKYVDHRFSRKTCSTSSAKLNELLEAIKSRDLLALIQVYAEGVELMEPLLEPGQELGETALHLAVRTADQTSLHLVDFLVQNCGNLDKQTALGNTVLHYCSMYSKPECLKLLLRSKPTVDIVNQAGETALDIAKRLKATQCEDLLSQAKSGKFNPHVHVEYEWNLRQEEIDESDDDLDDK
# TDP2 inh: human TDP2 enzyme inhibitors, primary screen, biochemical, epi absorbance, recombinant enzyme. T5PNP hydrolysis, p-nitrophenol absorbance 415 nm. inhibition, % at 12.8 µM. 370,000 tested, 0.34% active;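 active means inhibition above the mean of all tested compounds plus 3 SD, set per campaign, cut at about 25% in these data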
#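 Assay system: Recombinant human TDP2 | Quantity: 120 nM TDP2 per well | Incubation: 2 h at 37 °C | Signal: Epi absorbance | Evaluation: Percent inhibition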
# ARFGAP1 inhibitor: inhibitors of rat ARFGAP1 GAP activity, primary screen, biochemical, fluorescence polarization, GDP tracer. inhibition, % at 16.5 µM. Arfgap1-stimulated ARF1 GTP hydrolysis, GDP FP detection. ADP-ribosylation factor GTPase-activating protein 1 (Rattus norvegicus), Q62848. 360,000 tested, 0.26% active;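 active means inhibition above a per-plate limit, mean inhibition of low control wells plus 3 SD, cut at about 25% in these data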
# Target sequence (Q62848 1-136 limits assumed): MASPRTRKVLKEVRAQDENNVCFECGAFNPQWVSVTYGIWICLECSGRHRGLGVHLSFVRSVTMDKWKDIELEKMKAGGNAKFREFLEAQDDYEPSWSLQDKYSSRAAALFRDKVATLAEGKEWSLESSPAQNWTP
#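 Repeats: one replicate per compound; assay system: rat Arfgap1 catalytic domain, aa 1-136; times: enzyme reaction 120 min at 25 °C after 20 min preincubation; detection: FP of antibody-bound GDP Alexa 633 tracer, ex 620/em 688 nm; benchmarks: high control wells lacking Arfgap1, low control full reaction with DMSO; reagent: human ARF1(Δ1-17)-GTP substrate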
# ARFGAP1 confirm: ARFGAP1 inhibitor hit confirmation, biochemical, fluorescence polarization, triplicate. shares compounds with ARFGAP1 inhibitor. ARFGAP1-stimulated ARF1 GTP hydrolysis, GDP tracer FP. 890 tested, 30% active. AID 651608, 2012. inhibition, % at 16.5 µM;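 active means average inhibition over triplicates above the hit cutoff set in the earlier primary screen, cut at about 25% in these data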
# Numbers stand for hits; 0 = inactive; - = not tested or not shown.
SMILES,LEDGF integ inh,Casp6 inh,ASAP1 GAP inh,TDP2 inh,ARFGAP1 inhibitor,ARFGAP1 confirm
CN(c1cccnc1)c1ccc(NC(=O)Cc2c[nH]c3ccccc23)cc1-c1ccc(F)c(F)c1,0,0,0,0,25.4,0
O=C1CSc2ccc(C(=O)Nc3cccc(S(=O)(=O)Nc4ccc(Br)cc4)c3)cc2N1,0,0,0,0,33,25
Cc1cc(NC(=O)NC(=O)c2ccccc2NC(=O)CN(C)C)ccc1Oc1ncc(Br)cn1,0,0,0,0,30.6,0
Cc1cc(NC(=S)NC(=O)CC(C)C)ccc1Br,0,0,0,0,0,-
Cn1ccc2c(-c3cncc4ccccc34)cc3c(c21)C1CCC3C1 (stereo unspecified),0,0,0,0,32,0
Cc1ccc(C(=O)Nc2ccc(S(=O)(=O)N3CCCC3)cc2)o1,0,0,0,0,25.8,0
CCCCn1c(N)c(N(CCOC)C(=O)COC(=O)c2ccccc2OCC)c(=O)[nH]c1=O,0,0,0,0,0,-
CC(C)N(C(=O)NC(=O)Nc1ccc(S(=O)(=O)N2CCCC2)cc1)S(C)(=O)=O,0,0,0,0,36.1,0
CCOc1ccc(-c2[nH]ncc2-c2ccccc2)c(O)c1,0,0,0,0,24.9,0
CC(C)=CCC/C(C)=C/Cc1c(O)ccc(C(=O)/C=C/c2ccc(O)cc2)c1O,0,0,0,0,28,26
COc1ccc(C(=O)OCC(=O)NC2CCCCCC2)cc1OC,0,0,0,0,0,-
O=C(COc1ccc(Cl)cc1)Nc1ccc2c(c1)CCC2,0,-,0,0,29.6,0
COc1cc(C(=O)OC(C)CN2C(C)CCCC2C)cc(OC)c1OC (stereo unspecified),0,0,0,0,32,0
Cc1noc(C)c1NC(=O)N(C)C[C@H]1OCCCC[C@H](C)Oc2ccc(NS(=O)(=O)c3ccc(F)cc3)cc2C(=O)N([C@@H](C)CO)C[C@H]1C,-,0,-,-,-,-
c1ccc(-c2nnc3n2N=C(c2ccc4ccccc4c2)CS3)cc1,0,-,-,0,-,-
CC(C)Cn1c(N)c(S(=O)(=O)c2cccs2)c2nc3ccccc3nc21,0,-,0,0,26.7,0
O=C(NC(c1ccc(F)cc1)c1ccc2ccccc2n1)C1CCN(Cc2cccc(C(F)(F)F)c2)CC1 (stereo unspecified),0,0,0,0,28.0,0
COC(=O)[C@]1(Cc2ccccc2)N[C@H](CN(C)C(=O)c2ccccc2)[C@@H]2C(=O)N(C)C(=O)[C@@H]21,0,0,0,0,0,-
O=C(Nn1cnnc1)c1ccc([N+](=O)[O-])cc1Cl,0,0,0,0,0,-
COc1ccccc1N1CCN(C(=O)c2ccccc2Oc2ccccc2)CC1,0,-,0,0,0,-
CCOc1ccccc1NC(=O)N1CCC(NC(=O)c2ccccc2C)CC1,0,-,0,0,0,-
COc1ccccc1NS(=O)(=O)c1cc(NC(=O)c2cc(=O)[nH]c3ccccc23)ccc1N1CCOCC1,0,0,0,0,28.0,0
COc1ccc(/C=N/NC(=O)c2cc3cc(OC)c(OC)cc3[nH]2)cc1,0,0,0,0,38.9,51.5
COc1ccccc1CNC(=O)CSc1nc(N)c(C#N)c(-c2cccs2)c1C#N,0,-,0,0,42,30
COc1cc2c(cc1OC)C(C)N(C(=O)c1cc3c(s1)-c1ccccc1OC3)CC2 (stereo unspecified),0,0,0,0,25,0
SMILES,LEDGF integ inh,Casp6 inh,ASAP1 GAP inh,TDP2 inh,ARFGAP1 inhibitor,ARFGAP1 confirm
N#CC1=C(N)Oc2n[nH]c(-c3cccs3)c2C1c1ccoc1 (stereo unspecified),0,-,0,0,0,-
CCCOc1ccc(OCCNC2CCCC2)cc1,0,-,0,0,26.2,0
O=C(CSc1nc2sc3c(c2c(=O)n1-c1ccc(Cl)cc1)CCC3)Nc1ccc(C(=O)O)cc1,0,-,-,0,-,-
COc1ccc(C(=O)C2CCCN(Cc3cn(C)nc3-c3ccccc3)C2)cc1F (stereo unspecified),0,0,0,0,0,-
O=C1C(=Cc2cccs2)CCc2ccccc21,0,0,0,0,0,-
O=C(Nc1ccc(OC(F)(F)F)cc1)C1CCCN(C(=O)c2ccc(Cl)cc2)C1 (stereo unspecified),0,0,0,0,25,0
O=C(NNC(=O)c1cccc(S(=O)(=O)N2CCN(c3ccccc3)CC2)c1)c1ccc(Cl)cc1,0,-,0,0,25,0
Cc1cc(NC(=O)CSc2nnc(-c3ccc(S(=O)(=O)N4CCCC4)cc3)n2C)no1,0,-,0,0,0,-
Cc1nn(CC(=O)N2CCCCCC2)c(=O)c2cc3occc3n12,0,0,0,0,0,-
CC(=O)n1c(=O)c2ccccc2c(=O)n1-c1ccccc1,0,0,0,0,32.0,0
Cc1nc2ccc(C(=O)N3c4ccccc4N=C(c4ccc(C(F)(F)F)cc4)C3C(=O)NC(C)(C)C)cc2[nH]1 (stereo unspecified),0,0,0,0,26,0
COC(=O)CSc1nnc(CNC(=O)c2cc(OC)cc(OC)c2)n1-c1ccc(F)cc1,0,0,0,0,0,-
COc1ccc(C(c2oc(CO)cc(=O)c2O)c2oc(CO)cc(=O)c2O)cc1OC,0,0,0,0,27,0
CCCn1c(CN(C)Cc2ccccc2)nc2c1c(=O)n(C)c(=O)n2C,0,-,0,0,0,-
Cc1cc(C)c(NC(=O)CSc2nc3ccc(NC(=O)CSc4nnnn4Cc4ccccc4)cc3s2)c(C)c1,0,-,0,0,25,0
O=C(O)c1ccc(NC(=O)c2cccc(S(=O)(=O)Nc3ccc(C(=O)O)cc3)c2)cc1,0,0,0,0,0,-
O=C(NC(=S)Nc1ccc2c(c1)OCCO2)c1ccccc1F,0,0,0,0,0,-
O=C(NC(=S)Nc1ccc2c(c1)OCCO2)c1ccccc1,0,0,0,0,25,0
COCCNC(=O)C1(C)CCN(C(=O)c2cc(C)nn2C(C)(C)C)C1 (stereo unspecified),0,0,0,0,0,-
COc1cc(/C=N/Nc2ncnc3sc4c(c23)CCC4)ccc1O,0,0,0,0,25.8,0
